The values below come from paper PMC4629109 (Acta Pharmaceutica Sinica. B, 2014).

The nature of data set [1]: Transport across ARPE-19 monolayer cells. In kind it is in vitro ADME. As to conditions: human. A digest of the protocol:
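ARPE-19 cells were seeded at 2.5×10⁵ cells/insert on 12-well 0.4 μm polycarbonate Transwells and used once TEER reached 150 Ω. After two HBSS rinses, 100 μmol/L compound in 37 °C HBSS was added apically. Basolateral samples were taken at 30, 60, 120, 240 and 360 min with replacement and analysed by HPLC. Papp=(ΔQ/Δt)/(A×C0), with A 1.12 cm², n=3. The ratio is Papp test/Papp fluorescein; a competition set used 24 h pre-incubation with 10 mmol/L taurine.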

Data set [2] is described as follows: n-octanol/water partition coefficient, shake flask method. In kind it is physicochemical. A digest of the protocol:
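Shake-flask method: n-octanol and water were mutually presaturated (24 h shaking, 4000 rpm 10 min). The compound was dissolved in water-saturated octanol and mixed with an equal volume of octanol-saturated water. The mixture was shaken at 100 times/min at 25 °C for 24 h and centrifuged at 4000 rpm for 10 min. Both phases were diluted and quantified by HPLC (UV 230 nm), and P was calculated as C(oil)/C(water).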

The test system of the next data set is ARPE-19. Kind of data set: Cellular internalization by confocal scanning microscopy. As to conditions: ARPE-19, 100 μmol/L, 37 °C. In kind it is cell-based. A digest of the protocol:
(§1)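 Cells were seeded on confocal dishes at 5×10³ cells/well and grown 24 h at 37 °C. They were then exposed to 100 μmol/L test compound or fluorescein for 2 h or 6 h, and washed three times with HBSS. Intracellular fluorescence was imaged by laser scanning confocal microscopy, with excitation at 488 nm for fluorescein and 405 nm for the conjugate.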

Data set [3] is described as follows: Transport across hRMECs monolayer cells. As to conditions: human. The class given is in vitro ADME. A digest of the protocol: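 hRMEC monolayers were grown on 24-well 0.4 μm polycarbonate Transwells and used at TEER 200 Ω. After rinsing, 100 μmol/L compound in 37 °C HBSS was added apically. Basolateral samples were taken at 30, 60, 120, 240 and 360 min with replacement and analysed by HPLC (UV 230 nm). Papp=(ΔQ/Δt)/(A×C0), with A 0.33 cm², n=3. The ratio is Papp test/Papp fluorescein; a competition set used 24 h pre-incubation with 10 mmol/L taurine in both chambers.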

The test system of another data set is hRMECs. Kind of data set: Cellular internalization by confocal scanning microscopy. The class given is cell-based, human. The note with it: 100 μmol/L, 37 °C. In a few lines:
as §1

The nature of another data set: Solubility study. In kind it is physicochemical. As to conditions: doubly distilled water, 25 °C, thermodynamic from solid. A digest of the protocol: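 Excess solid was placed in doubly distilled water and shaken at 100 times/min at 25 °C for 24 h. It then stood a further 24 h at 25 °C and was centrifuged. The supernatant was assayed by HPLC on a Polar-RP column at 35 °C, with UV at 230 nm and pH 2.5 phosphate buffer/acetonitrile.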

In brackets after ≈: the same amount, converted by molar mass.

As to `O=C1OC2(c3ccc(O)cc3Oc3cc(O)ccc32)c2ccccc21` [Fluorescein], the apparent permeability (Papp) at 360 min, 100 μmol/L in data set [1] came to 5.56 ± 0.8 ×10⁻⁶ cm/s; in data set [3] it was 7.23 ± 0.92 ×10⁻⁶ cm/s. In data set [2], this compound registered a logP at 24 h of 1.55. The “intracellular fluorescence (cellular uptake)” value in the data set with ARPE-19 (2 h) and in the data set on hRMECs (2 h) was “strong fluorescence” in each case. Also, the “intracellular fluorescence (cellular retention)” value in the data set on ARPE-19 (6 h) and with hRMECs (6 h) was “almost no fluorescein was observed” throughout. Further, the solubility at 24 h in the data set “Solubility study” is 6.75 µg/mL (≈ 20.3 µM).
